Assay results taken from ChEMBL document CHEMBL1122328, “Hypolipidemic activity of phthalimide derivatives. 2. N-phenylphthalimide and derivatives” (1983).

How the values were obtained:
Type in all cases: functional
Mus musculus [1] = assay: Effect on phospholipids from CF1 male mice after 16 days at a dose of 10 (mg/kg/day)
Outline: (§1)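 Dosing was ip in CF₁ male mice (~25 g) for 16 days, with compound suspended in 1% carboxymethylcellulose. Liver was then taken and homogenised to 10% in 0.25 M sucrose with 0.001 M EDTA. Lipid was extracted from a 2 mL aliquot by the Folch and Bligh–Dyer methods and total mg of lipid was weighed. Cholesterol (Liebermann–Burchard), triglycerides (kit), neutral lipids and phospholipids were then measured; N = 6; reported as % of vehicle control.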

Rattus norvegicus [2] = assay: Effect on very low density neutral lipids Holtzman rats after 14 days administration
Outline: (§2)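 Holtzman male rats (~400 g) received drug at 20 (mg/kg)/day for 14 days. On day 14, blood was collected from the abdominal aorta and serum was separated by centrifugation at 3500 rpm. Lipid content of the lipoprotein fractions was then determined.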

Mus musculus [3] = assay: In vitro effect on CF1 male mouse on HMGCoA reductase after 16 days at a dose of 20 (mg/kg)/day
Outline: (§3)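 In vivo enzyme study. CF₁ male mice were dosed ip for 16 days in 1% CMC, and liver was homogenised to 10% in 0.25 M sucrose with 0.001 M EDTA. Enzymes assayed: acetyl-CoA synthetase as hydroxamate at 540 nm after 30 min at 37 °C; HMG CoA reductase with [1-¹⁴C]acetate in 9000g supernatant for 60 min at 37 °C; fatty acid synthetase with [2-¹⁴C]malonyl-CoA; acyltransferase with [³H]glycerol 3-phosphate and microsomes for 10 min; phosphatidate phosphohydrolase as released phosphate at 820 nm after 30 min. N = 6; reported as % control.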

Rattus norvegicus [4] = assay: Effect on low density Triglycerides Holtzman rats after 14 days administration
Outline: (§4)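 Holtzman male rats (~400 g) given drug at 20 (mg/kg)/day for 14 days; on day 14 blood taken from the abdominal aorta and serum separated by centrifugation at 3500 rpm; lipid and protein content of the lipoprotein fractions measured.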

Mus musculus [5] = assay: In vitro effect on CF1 male mouse on acyltransferase after 16 days at a dose of 10 (mg/kg)/day; outline: as §3
Mus musculus [6] = assay: Effect on triglycerides from CF1 male mice after 16 days at a dose of 20 (mg/kg/day); outline: as §1
Mus musculus [7] = assay: In vitro effect on CF1 male mouse on phosphatidate phosphohydrolase after 16 days at a dose of 60 (mg/kg)/day
Outline: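 CF1 male mice dosed ip daily for 16 days, drug suspended in 1% carboxymethylcellulose; liver taken as 10% homogenate in 0.25 M sucrose + 0.001 M EDTA. Phosphatidate phosphohydrolase measured as inorganic phosphate released from phosphatidic acid after 30 min, developed with ascorbic acid/ammonium molybdate, read at 820 nm. Expressed as % of 1% CMC vehicle control; N = 6.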

Mus musculus [8] = assay: Effect on Serum cholesterol levels on CF1 male mice at a dose of 25 (mg/kg)/day after 16 days
Outline: (§5)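 CF1 male mice (~25 g), drug suspended in 1% carboxymethylcellulose in water, given ip daily for 16 days; n = 6; vehicle control. Tail-vein blood on days 9 and 16, serum cholesterol by modified Liebermann–Burchard reaction; day-14 serum triglyceride by commercial kit; expressed as % control.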

Mus musculus [9] = assay: Effect on Serum cholesterol levels on CF1 male mice at a dose of 50 (mg/kg)/day after 16 days; outline: as §5
Rattus norvegicus [10] = assay: Effect on very low density Triglycerides Holtzman rats after 14 days administration; outline: as §2
Rattus norvegicus [11] = assay: Effect on Chylomicrons of Triglycerides Holtzman rats after 14 days administration; outline: as §4
Mus musculus [12] = assay: Effect on Serum triglceride levels on Hyperlipidemic induced mice After 14 days dosing.
Outline: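 Mice fed atherogenic diet for 2 weeks to raise serum lipids, then given drug at 20 (mg/kg)/day ip for a further 2 weeks; serum cholesterol and triglyceride measured after the diet and after 14 days dosing; n = 6; compared with 1% CMC and diet-only controls; % control.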

CC(=O)c1ccccc1N1C(=O)c2ccccc2C1=O
Control (Mus musculus [1]): 90% | Control (Rattus norvegicus [2]): 81% | Control (Mus musculus [3]): 81% | Control (Rattus norvegicus [4]): 52% | Control (Mus musculus [5]): 35% | Control (Mus musculus [6]): 91% | Control (Mus musculus [7]): 98% | Control (Mus musculus [8]): 38% | Control (Mus musculus [9]): 29% | Control (Rattus norvegicus [10]): 46% | Control (Rattus norvegicus [11]): 41% | Control (Mus musculus [12]): 86%
